Screening data from PubChem BioAssay.
OXTR agonist = human OXTR agonists, primary screen, fluorescence, CHO-OTR cells, Fluo-8 calcium; Fluo-8 calcium fluorescence; normalized: DMSO 0%, oxytocin 100%; activation, % at 3 µM; 320,000 compounds, 0.32% hits;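 active = activation above the mean of all tested compounds plus 3 SD, cutoff set per screening run, cut at about 20% in these data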;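 also: peak over basal fluorescence ratio from a 100 s FLIPR kinetic read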
zfTRPN1 agonist = zebrafish TRPN1 channel agonists, primary screen, cell-based, HEK293, calcium fluorescence; 220,000 compounds, 0.18% hits; AID 1424, 2008; activation, % at 3 µM; HEK293 zebrafish TRPN1-YFP, Fluo-8 calcium fluorescence; 100% = response to 87 µM carbachol; transient receptor potential cation channel N1 (TRPN1/NompC), Danio rerio;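 active = activation above its plate's cutoff, the mean activation of test wells on that plate plus 3 SD, cut at about 19% in these data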;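 also: 0% = DMSO alone and 100% = 87 µM carbachol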
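Material – zebrafish TRPN1-YFP in HEK293 cells · Doses – 3 µM single point · Schedule – dye 1 h 37 °C plus 30 min RT · Signal – Fluo-8 calcium fluorescence, excitation 470-495 nm, emission 515-575 nm · Read-out – % activation versus carbachol response · Control set – carbachol high, DMSO low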
V1aR counter = agonists of human V1a receptor, primary screen, counter-screen for OXTR agonist project, fluorescence, CHO-V1R cells; Vasopressin V1a receptor (Homo sapiens), P37288; 320,000 compounds, 0.25% hits; Fluo-8 calcium fluorescence, agonist mode; 0% DMSO, 100% 3 nM vasopressin; activation, % at 3 µM; AID 2797, 2010;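 active = activation above the mean activation of all tested compounds plus 3 SD, per screening run, cut at about 20% in these data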;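 also: signal is peak over basal fluorescence ratio across a 100 second FLIPR read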
Target sequence (P37288 whole entry, looked up): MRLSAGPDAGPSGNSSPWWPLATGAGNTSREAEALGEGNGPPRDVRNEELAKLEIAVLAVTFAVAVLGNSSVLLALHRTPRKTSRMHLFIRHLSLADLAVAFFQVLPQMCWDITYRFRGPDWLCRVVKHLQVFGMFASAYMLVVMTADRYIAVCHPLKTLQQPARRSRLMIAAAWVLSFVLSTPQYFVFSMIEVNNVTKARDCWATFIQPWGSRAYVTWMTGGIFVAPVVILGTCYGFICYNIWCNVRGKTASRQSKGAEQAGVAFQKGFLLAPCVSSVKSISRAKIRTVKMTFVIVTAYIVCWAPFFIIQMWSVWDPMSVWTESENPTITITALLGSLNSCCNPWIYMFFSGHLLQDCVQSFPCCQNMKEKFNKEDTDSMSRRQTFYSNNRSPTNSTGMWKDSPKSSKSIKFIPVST
OXTR potentiate = human OXTR potentiators, primary screen, fluorescence, CHO-OTR cells, Fluo-8 calcium | Oxytocin receptor (Homo sapiens), P30559 | Fluo-8 calcium fluorescence, potentiator mode; 0% = oxytocin EC15, 100% = EC100 | activation, % at 3 µM | 320,000 compounds, 0.061% hits | AID 2445, 2010;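 active = activation above that plate's cutoff, the mean activation of tested compounds plus 3 SD, cut at about 6.6% in these data, passing the limit was not always enough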;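 also: 100% uses oxytocin at 75 nM as the full agonist control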
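assay system = CHO-OTR cells, human receptor | schedule = compound 6 min at room temperature before oxytocin, 100 s read | detection = Fluo-8 intracellular calcium fluorescence, ex 470-495, em 515-575 nm | evaluation = normalized max/min fluorescence ratio, % activation | control set = EC15 oxytocin alone as 0%, 75 nM oxytocin (EC100) as 100%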
TRPML3 ag = human TRPML3 channel agonists, primary screen, cell-based, HEK293 TRPML3-YFP, Fluo-8 calcium fluorescence, 3 µM; Mucolipin-3 (Homo sapiens), Q8TDD5; activation, % at 3 µM; 220,000 compounds, 0.29% hits; 100% = the carbachol control signal;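 active = activation above its plate's cutoff, the mean activation of the plate's test wells plus 3 SD, cut at about 12% in these data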;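 also: 0% = DMSO only wells and 100% = carbachol wells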
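system = HEK293 cells stably carrying human TRPML3-YFP | doses = one concentration, 3 µM nominal, 0.3% DMSO | timing = dye loading 1 h 37 °C then 30 min ambient, 125 s read | detection = Fluo-8 calcium dye fluorescence, ex 470-495, em 515-575 nm | benchmarks = high control carbachol 87 µM, low control DMSO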
* = called active by the depositor; . = no result shown. In the library only some 0.55% were active in any assay of this set; here they are far more common.

SMILES	OXTR agonist	zfTRPN1 agonist	V1aR counter	OXTR potentiate	TRPML3 ag
CCCCOc1ccc(C(=O)NCCOc2cccc(OC)c2)cc1	-2	.	-2	-3	.
O=C1c2ccccc2S(=O)(=O)N1Cc1ccccc1[N+](=O)[O-]	0	.	1	-13	.
COc1cccc(CNCCc2c[nH]c3ccccc23)c1OCc1ccc(F)cc1	18	2	8	-26	1
CC(C)n1cc(CN2CCCC(C(=O)Nc3cccc(-c4cc5ccccc5[nH]4)c3)C2)cn1 (configuration not stated)	24*	.	26*	-14	.
COc1ccc(C2NCCc3c2[nH]c2ccccc32)cc1CN1CCc2cc(OC)c(OC)cc2C1C (configuration not stated)	.	11	.	.	5
C[C@H](CO)N1C[C@H](C)[C@@H](CN(C)S(=O)(=O)c2ccccc2)Oc2c(NC(=O)CCC(F)(F)F)cccc2C1=O	1	.	1	2	.
CCOC(=O)/C(C#N)=C/Nc1ccccc1NS(=O)(=O)c1ccc(C)c(C)c1	1	-2	0	-4	0
COCCCNc1c2c3c(cccc3[nH]c1=O)C(=O)c1ccccc1-2	590*	203*	533*	-11	105*
COCCCn1c(=NC(=O)c2ccccc2)c(C#N)cc2c(=O)n3cccc(C)c3nc21	-2	37*	-2	-7	25*
OC(CNCCc1ccc(C(F)(F)F)cc1)COC(c1ccccc1)c1ccccc1 (configuration not stated)	27*	.	35*	-15	.
COc1cc(NC(=S)NN2CCN(C)CC2)cc(OC)c1OC	0	1	0	-3	0
N#C/C(=N\Nc1ccc(Cl)c(Cl)c1)C(=O)C1CC1	12	20*	10	-22	8
N#C/C(=C/c1ccccc1)C(=O)NCc1ccccc1	-2	0	-1	-2	1
Cc1ccc(SCc2nc3ncccn3c2Br)cc1	0	0	0	-9	1
COC(=O)C[C@H]1c2cc(C(F)(F)F)ccc2S(=O)(=O)N1Cc1ccccc1OC	-1	.	-1	-3	.
C=CCn1c(SCn2nnc3ccccc3c2=O)nnc1C1CCCCC1	5	-1	-2	-1	0
N#C/C(=C/c1ccncc1)c1nc2ccccc2s1	27*	34*	55*	-6	19*
CCc1ccc(Nc2n[n+](-c3ccccc3)c(-c3ccc(OCc4ccccc4)cc3)s2)cc1	-2	.	-1	-9	.
O=C(c1ccc(S(=O)(=O)Nc2cccc(C(F)(F)F)c2)cc1)N1CCOCC1	1	.	5	-15	.
CCN(CC)c1ccc2c(c1)OC(N)=C(C#N)C2c1cccnc1 (configuration not stated)	52*	12	33*	-12	8
O=S(=O)(c1ccccc1)[C@@]1(c2ccc(Br)cc2)C[C@@H]2ON=C(c3ccccc3)[C@@H]2C1	-1	.	2	-21	.
CC(=O)OCCn1c2nc(=O)[nH]c(=O)c-2nc2cc(C)c(C)cc21	.	142*	.	.	88*
CCOC(=O)c1c(CSC(=N)N)n(-c2ccc(C)cc2)c2cc(Br)c(OC(C)=O)cc12	32*	6	22*	-23	2
O=C1c2cccc3c(O)ccc(c23)C(=O)N1c1ccc(Cl)cc1	186*	.	184*	-27	.
O=S(=O)(Nc1ccc(F)cc1)c1ccc(S(=O)(=O)N2CCOCC2)cc1	27*	.	22*	-12	.
SMILES	OXTR agonist	zfTRPN1 agonist	V1aR counter	OXTR potentiate	TRPML3 ag
COc1cc(CNCCc2ccccc2)ccc1OCc1ccc(Cl)nc1	15	1	7	-10	0
CC1CCN(CC(=O)Nc2cccc(C(=O)Nc3cccc(C(F)(F)F)c3)c2)CC1	3	1	4	-15	1
O=S(=O)(c1cnc(Cl)c(Cl)c1)N1CCCc2ccccc21	-2	-2	-1	-1	0
CCC1CCCCN1CCCNC(=O)Cn1cnc2sc(C)c(S(=O)(=O)N3CC(C)CC(C)C3)c2c1=O (configuration not stated)	0	.	-1	-11	.
Cc1onc(-c2ccccc2)c1C(=O)NNC(=S)NC(=O)c1ccc(Br)cc1	73*	23*	66*	-11	11
CCCNc1nc(Nc2ccc(C)cc2)nc(N2CCCC2)n1	-2	-2	0	-21	-1
Cc1ccc(N=Cc2sc(O)c3ccccc23)cc1	29*	13	37*	-14	8
CC(C)=C(C#N)c1nc2ccccc2s1	36*	17	40*	-6	8
C#CCOCCOCCOCCNc1nc(N2CCN(C(=O)CCCCCCCCCCNC(=O)Cn3cc(CCCCCN)nn3)CC2)nc(N2CCN(C(=O)CCCCCCCCCCNC(=O)[C@H](CO)n3cc(CCCCCN)nn3)CC2)n1	25*	.	26*	-15	.
O=C(OCCN1C(=O)c2cccc3c(N4CCOCC4)ccc(c23)C1=O)c1ccc(Cl)cc1Cl	14	7	9	-5	4
Cc1ccccc1C(=O)NNC(=S)NC(=O)c1ccccc1	53*	9	40*	-9	8
CCCNC(=O)C1(O)c2cc(Br)ccc2NC(=O)N1c1ccc(Cl)cc1 (configuration not stated)	0	.	0	-7	.
COc1cc2nc(/C=C/c3ccc(N(C)C)cc3)sc2cc1SC	21*	8	17	-11	7
COc1cc(C(=O)OCCNC(=O)c2ccncc2)cc(OC)c1OC	0	1	0	2	0
Cc1ccc(-c2csc(NC(=O)C3CCN(S(=O)(=O)c4cccs4)CC3)n2)cc1	7	3	5	-4	4
O=C(O)c1ccccc1-c1c2cc(I)c(=O)c(I)c-2oc2c(I)c(O)c(I)cc12	232*	.	205*	-12	.
CCOC(=O)CC1C(=O)NCCN1C(=O)c1cc2c(=O)n3cccc(C)c3nc2s1 (configuration not stated)	-1	1	1	-5	0
CN1/C(=C\C=C2/C(=O)Oc3ccccc3C2=O)C(C)(C)c2ccccc21	367*	154*	261*	-12	130*
COc1nccnc1NS(=O)(=O)c1ccc(N=Cc2c(C)[nH]n(-c3ccc(Cl)cc3)c2=O)cc1	0	1	0	-5	0
CN(C)/C=N/NC(=O)c1ccc(Cl)cc1	0	34*	1	-1	46*
